Measured values as given in ChEMBL document CHEMBL3352363, “1,4-disubstituted-[1,2,3]triazolyl-containing analogues of MT-II: design, synthesis, conformational analysis, and biological activity” (J Med Chem, 2014).
Where a SMILES comes first, the peptide text is derived from it. Bridges are numbered along the chain shown (N, C = ends). Triazole bridges read from a SMILES are 1,4-linked. [ ]: non-standard residue; d: D form. Lys(N3) = [N-]=[N+]=NCCCC[C@H](N)C(=O)O; Nle = CCCC[C@H](N)C(=O)O; Pra = C#CC[C@H](N)C(=O)O

Key:
Type in all cases: functional, cell-based
[1] = biological target: Melanocortin receptor 3 (Mus musculus, UniProt P33033); test: Activity at mouse MC3R expressed in HEK293 cells assessed as cAMP accumulation by CRE/beta-galactosidase reporter gene assay
Chain of Melanocortin receptor 3 (P33033 whole entry): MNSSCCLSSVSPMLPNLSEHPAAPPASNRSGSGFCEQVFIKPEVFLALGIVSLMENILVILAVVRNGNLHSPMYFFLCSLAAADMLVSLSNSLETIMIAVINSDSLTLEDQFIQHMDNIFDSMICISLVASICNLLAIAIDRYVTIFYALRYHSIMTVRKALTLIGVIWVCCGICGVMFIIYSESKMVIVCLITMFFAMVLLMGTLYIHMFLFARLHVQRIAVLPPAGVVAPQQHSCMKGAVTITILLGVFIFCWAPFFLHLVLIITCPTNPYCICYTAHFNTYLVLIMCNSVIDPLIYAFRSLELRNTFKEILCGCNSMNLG
Outline: (§1)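 Stably transfected HEK-293 cells transiently transfected with 4 μg CRE/β-galactosidase reporter, 5000–15000 cells plated on collagen-treated wells overnight. Lysates frozen −80 °C; ONPG substrate at 37 °C, OD405 normalized to protein (OD595).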

[2] = biological target: Melanocortin receptor 4 (Mus musculus, UniProt P56450); test: Activity at mouse MC4R expressed in HEK293 cells assessed as cAMP accumulation by CRE/beta-galactosidase reporter gene assay; outline: as §1
Chain of Melanocortin receptor 4 (P56450 whole entry): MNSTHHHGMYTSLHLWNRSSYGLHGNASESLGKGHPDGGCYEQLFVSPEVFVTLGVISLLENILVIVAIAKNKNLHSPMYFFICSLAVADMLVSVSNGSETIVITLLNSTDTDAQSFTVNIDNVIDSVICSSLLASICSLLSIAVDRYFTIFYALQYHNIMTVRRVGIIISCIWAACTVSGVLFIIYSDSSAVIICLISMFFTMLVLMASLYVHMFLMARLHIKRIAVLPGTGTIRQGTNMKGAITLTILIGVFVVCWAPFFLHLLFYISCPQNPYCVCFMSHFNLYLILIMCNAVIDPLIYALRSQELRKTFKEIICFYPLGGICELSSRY

[3] = biological target: Melanocortin receptor 5 (Mus musculus, UniProt P41149); test: Activity at mouse MC5R expressed in HEK293 cells assessed as cAMP accumulation by CRE/beta-galactosidase reporter gene assay; outline: as §1
Chain of Melanocortin receptor 5 (P41149 whole entry): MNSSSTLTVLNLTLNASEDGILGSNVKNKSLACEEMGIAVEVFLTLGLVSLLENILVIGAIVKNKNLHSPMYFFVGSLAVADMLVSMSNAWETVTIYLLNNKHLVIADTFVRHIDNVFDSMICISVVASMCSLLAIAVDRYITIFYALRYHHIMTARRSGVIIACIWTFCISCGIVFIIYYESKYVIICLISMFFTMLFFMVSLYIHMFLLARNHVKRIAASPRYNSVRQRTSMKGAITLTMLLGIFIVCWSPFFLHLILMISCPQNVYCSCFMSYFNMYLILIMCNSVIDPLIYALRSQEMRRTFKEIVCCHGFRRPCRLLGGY

[4] = biological target: Melanocyte-stimulating hormone receptor (Mus musculus, UniProt Q01727); test: Activity at mouse MC1R expressed in HEK293 cells assessed as cAMP accumulation by CRE/beta-galactosidase reporter gene assay; outline: as §1
Chain of Melanocyte-stimulating hormone receptor (Q01727 whole entry): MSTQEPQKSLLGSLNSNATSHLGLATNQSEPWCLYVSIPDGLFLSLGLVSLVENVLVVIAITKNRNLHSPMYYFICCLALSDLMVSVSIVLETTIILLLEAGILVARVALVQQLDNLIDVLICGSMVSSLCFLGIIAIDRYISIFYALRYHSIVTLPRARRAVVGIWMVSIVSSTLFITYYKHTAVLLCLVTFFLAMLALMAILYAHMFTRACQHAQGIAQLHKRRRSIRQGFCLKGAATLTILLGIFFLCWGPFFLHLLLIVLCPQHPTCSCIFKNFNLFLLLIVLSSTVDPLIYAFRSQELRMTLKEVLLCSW

Row | EC50 [1] [nM] | EC50 [2] [nM] | EC50 [3] [nM] | EC50 [4] [nM] | SMILES
1 | 1.1 | 0.21 | – | – | CCCC[C@H](NC(C)=O)C(=O)N[C@@H](CC(=O)O)C(=O)N[C@@H](Cc1c[nH]cn1)C(=O)N[C@H](Cc1ccccc1)C(=O)N[C@@H](CCCN=C(N)N)C(=O)N[C@@H](Cc1c[nH]c2ccccc12)C(=O)N[C@@H](CCCCN)C(N)=O
2 | – | – | 1.9 | – | C#CC[C@H](NC(=O)[C@H](Cc1c[nH]c2ccccc12)NC(=O)[C@H](CCCNC(=N)N)NC(=O)[C@@H](Cc1ccccc1)NC(=O)[C@H](Cc1cnc[nH]1)NC(=O)[C@H](CCCCN=[N+]=[N-])NC(=O)[C@H](CCCC)NC(C)=O)C(N)=O
3 | 1.32 | 0.14 | 0.13 | 0.53 | CCCCCC[C@H](NC(=O)[C@H](Cc1c[nH]c2ccccc12)NC(=O)[C@H](CCCNC(=N)N)NC(=O)[C@@H](Cc1ccccc1)NC(=O)[C@H](Cc1cnc[nH]1)NC(=O)[C@H](CN=[N+]=[N-])NC(=O)[C@H](CCCC)NC(C)=O)C(N)=O
4 | 3.14 | 1.62 | 1.93 | 5.18 | CCCC[C@H](NC(C)=O)C(=O)N[C@H]1Cc2cn(nn2)CCCC[C@@H](C(N)=O)NC(=O)[C@H](Cc2c[nH]c3ccccc23)NC(=O)[C@H](CCCNC(=N)N)NC(=O)[C@@H](Cc2ccccc2)NC(=O)[C@H](Cc2cnc[nH]2)NC1=O
5 | 0.29 | 0.22 | 0.34 | 0.11 | CCCC[C@H](NC(C)=O)C(=O)N[C@H]1CCc2cn(nn2)CCC[C@@H](C(N)=O)NC(=O)[C@H](Cc2c[nH]c3ccccc23)NC(=O)[C@H](CCCNC(=N)N)NC(=O)[C@@H](Cc2ccccc2)NC(=O)[C@H](Cc2cnc[nH]2)NC1=O
6 | 0.21 | 0.051 | 0.042 | 0.1 | CCCC[C@H](NC(C)=O)C(=O)N[C@H]1CCCc2cn(nn2)CC[C@@H](C(N)=O)NC(=O)[C@H](Cc2c[nH]c3ccccc23)NC(=O)[C@H](CCCNC(=N)N)NC(=O)[C@@H](Cc2ccccc2)NC(=O)[C@H](Cc2cnc[nH]2)NC1=O
7 | 0.2 | – | – | 0.087 | CCCC[C@H](NC(C)=O)C(=O)N[C@H]1CCCCc2cn(nn2)C[C@@H](C(N)=O)NC(=O)[C@H](Cc2c[nH]c3ccccc23)NC(=O)[C@H](CCCNC(=N)N)NC(=O)[C@@H](Cc2ccccc2)NC(=O)[C@H](Cc2cnc[nH]2)NC1=O
8 | 1.91 | 0.85 | 1.88 | 0.71 | CCCC[C@H](NC(C)=O)C(=O)N[C@H]1CCCn2cc(nn2)CC[C@@H](C(N)=O)NC(=O)[C@H](Cc2c[nH]c3ccccc23)NC(=O)[C@H](CCCNC(=N)N)NC(=O)[C@@H](Cc2ccccc2)NC(=O)[C@H](Cc2cnc[nH]2)NC1=O
9 | 0.2 | 0.048 | 0.045 | 0.074 | CCCC[C@H](NC(C)=O)C(=O)N[C@H]1CCn2cc(nn2)CCC[C@@H](C(N)=O)NC(=O)[C@H](Cc2c[nH]c3ccccc23)NC(=O)[C@H](CCCNC(=N)N)NC(=O)[C@@H](Cc2ccccc2)NC(=O)[C@H](Cc2cnc[nH]2)NC1=O
10 | 0.6 | 0.14 | – | 0.53 | CCCC[C@H](NC(C)=O)C(=O)N[C@H]1Cn2cc(nn2)CCCC[C@@H](C(N)=O)NC(=O)[C@H](Cc2c[nH]c3ccccc23)NC(=O)[C@H](CCCNC(=N)N)NC(=O)[C@@H](Cc2ccccc2)NC(=O)[C@H](Cc2cnc[nH]2)NC1=O
11 | 0.63 | 0.14 | 0.15 | 0.32 | CCCC[C@H](NC(C)=O)C(=O)N[C@H]1CCc2cn(nn2)CC[C@@H](C(N)=O)NC(=O)[C@H](Cc2c[nH]c3ccccc23)NC(=O)[C@H](CCCNC(=N)N)NC(=O)[C@@H](Cc2ccccc2)NC(=O)[C@H](Cc2cnc[nH]2)NC1=O
12 | 0.29 | 0.067 | 0.07 | 0.2 | CCCC[C@H](NC(C)=O)C(=O)N[C@H]1CCn2cc(nn2)CC[C@@H](C(N)=O)NC(=O)[C@H](Cc2c[nH]c3ccccc23)NC(=O)[C@H](CCCNC(=N)N)NC(=O)[C@@H](Cc2ccccc2)NC(=O)[C@H](Cc2cnc[nH]2)NC1=O
13 | 3.7 | 0.58 | 1.76 | 0.85 | CCCC[C@H](NC(C)=O)C(=O)N[C@H]1CCCCn2cc(nn2)C[C@@H](C(N)=O)NC(=O)[C@H](Cc2c[nH]c3ccccc23)NC(=O)[C@H](CCCNC(=N)N)NC(=O)[C@@H](Cc2ccccc2)NC(=O)[C@H](Cc2cnc[nH]2)NC1=O (Ac-[Nle][Lys(N3)]H[dF]RW[Pra]-NH2; triazole 2-7)
